In general, IC50 refers to the concentration at which inhibition is half-maximal.

We go through 2 molecules from BindingDB's records for doi:10.1021/acs.jmedchem.5b00686 (University of Hawaii At Hilo, 2015).

The assay concerns the target Signal transducer and activator of transcription 3 (Homo sapiens, UniProt P40763). The assay can be described thus: Inhibition of Stat3 dimer DNA binding activity in human U373MG cells nuclear extract after 1.5 hrs by EMSA using radiolabeled probe hSIE. The method, boiled down: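 Sub-confluent U251MG or U373MG cells treated with compound (5 μM for 0–24 h, or 0–5 μM for 1.5 h). Stat3:DNA bands scanned, quantified and plotted against concentration to derive IC50. Controls were 0.025% DMSO.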
In general terms: In EMSA bound probe runs differently from free probe, usually more slowly.

Sequence of Signal transducer and activator of transcription 3 (P40763 whole entry): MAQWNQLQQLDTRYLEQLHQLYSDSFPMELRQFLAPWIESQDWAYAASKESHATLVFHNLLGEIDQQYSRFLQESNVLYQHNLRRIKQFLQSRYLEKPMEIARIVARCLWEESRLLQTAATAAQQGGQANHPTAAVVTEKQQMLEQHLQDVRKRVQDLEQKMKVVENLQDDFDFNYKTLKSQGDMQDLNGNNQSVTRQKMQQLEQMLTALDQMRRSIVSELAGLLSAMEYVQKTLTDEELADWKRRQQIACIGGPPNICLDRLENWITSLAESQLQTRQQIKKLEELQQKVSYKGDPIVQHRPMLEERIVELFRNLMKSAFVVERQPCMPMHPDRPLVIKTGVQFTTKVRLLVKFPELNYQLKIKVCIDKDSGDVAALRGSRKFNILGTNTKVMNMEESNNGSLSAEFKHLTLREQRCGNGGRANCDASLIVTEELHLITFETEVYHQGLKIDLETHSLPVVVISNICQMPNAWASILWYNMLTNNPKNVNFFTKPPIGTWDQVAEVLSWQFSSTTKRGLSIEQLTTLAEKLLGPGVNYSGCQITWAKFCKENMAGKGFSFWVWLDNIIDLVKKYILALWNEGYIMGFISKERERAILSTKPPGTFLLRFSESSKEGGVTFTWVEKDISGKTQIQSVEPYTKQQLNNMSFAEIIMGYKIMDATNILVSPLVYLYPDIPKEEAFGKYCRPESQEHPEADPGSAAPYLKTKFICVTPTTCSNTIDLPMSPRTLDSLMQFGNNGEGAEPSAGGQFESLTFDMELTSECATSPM

In turn, `C/C=C(\C)C(=O)OCC1=C2/C(=C\[C@@]3(C)CC[C@](O)(O3)[C@H](C)C[C@@H]2O)OC1=O` registered an IC50 of 2.4 µM.

The molecule `C/C=C(\C)C(=O)O[C@H]1C[C@@H](C)[C@]2(OC)CC[C@](C)(/C=C3/OC(=O)C(COC(C)=O)=C31)O2` [Vernolide-B] had a half-inhibitory concentration (IC50) of 4.1 µM.
